Statin myotox sup – suppressors of statin myotoxicity in C2C12 myotubes, primary screen, cell-based, single point, plate reader | rescue of ATP level, % at 7.49 µM | actives 0.78% (n = 330,000) | C2C12 myotubes + simvastatin, ATP luminescence, 48 h; scaled: DMSO 0, geranylgeraniol control 100;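 active means mean ATP rescue above about 67%, or every replicate alone reaching that limit, limit read from the data, passing the limit was not always enough; inconclusive means no clear call, values can overlap the other calls; inactive means mean under the limit and some replicate under it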;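 further: myotubes were challenged with 10 µM simvastatin during compound exposure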
ERp5 block – inhibitors of ERp5-driven insulin aggregation, primary screen, biochemical, turbidity, absorbance 650 nm, single point. actives 0.05% (n = 350,000). Protein disulfide-isomerase A6 (Homo sapiens), Q15084. inhibition, % at 9.99 µM. 90 min;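 active means mean replicate inhibition above about 25%, with every replicate also reaching it, limit read from the data, passing the limit was not always enough; inconclusive means only one of those two criteria met; inactive means neither criterion met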
PDI turbidity – inhibitors of human PDI, primary screen, biochemical, turbidity, single point, plate reader; Protein disulfide-isomerase (Homo sapiens), P07237; PDI insulin aggregation turbidity, A650, 90 min; inhibition, % at 10 µM; actives 0.052% (n = 350,000); AID 588391, 2011;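 active means mean inhibition across replicates of 30% or more, whatever share of single replicates reach that level; inconclusive means mean inhibition below 30% while every single replicate reaches 30%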
Target sequence (P07237 whole entry, looked up): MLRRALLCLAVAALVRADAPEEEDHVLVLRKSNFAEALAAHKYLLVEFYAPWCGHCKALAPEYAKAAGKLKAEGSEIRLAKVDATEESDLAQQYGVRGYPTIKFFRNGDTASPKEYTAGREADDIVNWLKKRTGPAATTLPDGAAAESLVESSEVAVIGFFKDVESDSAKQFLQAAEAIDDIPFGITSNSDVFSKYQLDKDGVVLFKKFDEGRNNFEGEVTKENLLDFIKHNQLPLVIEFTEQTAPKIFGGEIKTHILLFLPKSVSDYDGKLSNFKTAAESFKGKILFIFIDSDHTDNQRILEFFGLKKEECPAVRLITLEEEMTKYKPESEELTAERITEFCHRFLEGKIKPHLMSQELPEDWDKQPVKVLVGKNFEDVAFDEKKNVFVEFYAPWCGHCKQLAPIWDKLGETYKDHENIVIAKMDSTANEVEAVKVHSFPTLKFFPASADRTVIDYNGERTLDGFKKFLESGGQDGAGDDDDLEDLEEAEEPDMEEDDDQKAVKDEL
Cneo AK release – Cryptococcus neoformans cell lysis inducers, primary screen, AK release luminescence, single concentration | C. neoformans lysis, adenylate kinase release luminescence, 4 h; normalised: neutral wells 0, clomiphene wells 100 | lysis activity, % at 15 µM | actives 0.2% (n = 360,000) | AID 651654, 2012;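 active means mean lysis activity across replicates of at least 80%, whatever share of replicates individually reach that level; inactive means mean lysis activity below 80%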
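Assay system: C. neoformans cells. Amount: yeast cell density of 5 × 10^6 cells/mL. Technique: AK luminescence. Buffer or medium: YPD. Times: static 4 h at 37 °C with compound, 1 h detection. Dosing: single-point compound dose. Read-out: lysis from increased AK signal.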
DENV2 CPE rescue – inhibitors of DENV2 cytopathic effect, primary screen, cell-based, plate reader, single concentration. CPE inhibition, % at 9.99 µM. AID 651640, 2012. DENV2-infected cells, cytopathic effect rescue. actives 1.7% (n = 350,000); in the data active means CPE inhibition above about 20%, passing the limit was not always enough; inconclusive means no clear call, values can overlap the other calls; tested in BHK-21 cells;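 further: 0% = median of neutral control wells and 100% = median of positive control wells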
CFTR F508del cor – F508del CFTR correction, initial screen, CFBE line, single point; AID 720511, 2013; actives 0.36% (n = 350,000); CFBE cells, YFP halide quenching; stimulated with forskolin plus potentiator P3; % fluorescence drop versus neutral controls; activity (quench increase), % at 7.58 µM;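 active means mean added fluorescence quench of at least 8% versus neutral control, with both replicates also reaching 8%; inconclusive means only one of the mean or replicate conditions met; inactive means mean below 8% and not both replicates reaching 8%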;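 further: cells transiently co-express mutant CFTR-F508del with the halide-sensitive YFP; corrector assay measuring rescue of mutant channel to the surface after 24 h compound exposure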
Starred values were filed as active, the others as inactive; ? = inconclusive; / = no result given; ! = not active in a repeat. Compounds with a hit are over-represented: about 2.3% of the library has one in this group of screens.

SMILES | Statin myotox sup | ERp5 block | PDI turbidity | Cneo AK release | DENV2 CPE rescue | CFTR F508del cor
COCCn1nnnc1C(c1ccc(C)cc1)N1CCN(Cc2ccc3c(c2)OCO3)CC1 (stereo not given) | 93* | / | -6 | 1 | / | /
O=C(c1cccnc1)N1CCCCN2[C@@H](CO)[C@@H](c3ccc(C#Cc4ccccc4)cc3)[C@@H]2C1 | / | -4 | / | 1 | 16 | -5
COc1ccc(-c2cc(NC(C)=O)c3ncc(-c4cccc(C(C)=O)c4)n3c2)cc1OC | -9 | 1 | 4 | -1 | 49* | -1
C[C@@H]1CCCCO[C@H](CN(C)S(=O)(=O)c2cccs2)[C@H](C)CN([C@@H](C)CO)C(=O)c2cc(NC(=O)Nc3ccccc3)ccc2O1 | / | 5 | / | -3 | -5 | 3
Cc1cc(C)nc(N(C#N)Cc2ccccc2C)n1 | / | 0 | 12 | 1 | 3 | -1
CNC[C@@H]1OCCCC[C@H](C)Oc2ccc(NS(=O)(=O)c3c(C)noc3C)cc2C(=O)N([C@@H](C)CO)C[C@@H]1C | / | / | / | 13 | 132* | -2
COc1cccc(-c2ccc([C@@H]3[C@@H](CO)N(C(=O)Cc4ccccc4)[C@H]3C#N)cc2)c1 | 44 | 0 | / | 0 | 6 | -3
CCC(=O)Nc1cc(C(=O)OCc2ccc(C(=O)Oc3ccccc3)cc2)ccc1C | -1 | -5 | -1 | / | 82* | -2
COc1cccc(S(=O)(=O)N(C)C[C@H]2OCc3ccccc3-c3c(n(C)c4ccccc34)C(=O)N([C@@H](C)CO)C[C@H]2C)c1 | 69* | 3 | / | -2 | 1 | 7
CCC(=O)Nc1ccc2c(c1)C(=O)N(C)C[C@H](OC)[C@@H](C)CN(C(=O)C1CC1)[C@@H](C)CO2 | 15 | -2 | / | -7 | -2 | -1
COc1cccc(C(=O)N2C[C@H]3[C@@H](c4ccccc42)[C@H](CO)N3Cc2ccccc2F)c1 | 20 | 5 | / | -6 | -17 | -1
COc1ccc(S(=O)(=O)Nc2ccc3c(c2)C(=O)N([C@@H](C)CO)C[C@@H](C)[C@H](CN(C)C(=O)Nc2ccc(C(F)(F)F)cc2)OCCCC[C@H](C)O3)cc1 | / | 2 | / | -2 | 16 | 0
CCNC(=O)C[C@H]1CC[C@H]2[C@@H](COc3ccc(NC(=O)Nc4ccccc4Cl)cc3C(=O)N2C)O1 | / | 6 | / | / | ? | -1
O=C(C[C@@H]1CC[C@@H]2[C@H](COC[C@H](O)CN2C(=O)c2cc(Cl)cc(Cl)c2)O1)N1CCc2ccccc2C1 | 91* | / | / | 2 | 7 | 1
CCNC(=O)C(=O)c1c(-c2ccccc2)[nH]c2ccccc12 | / | -4 | -3 | / | 3 | 3
O=C(Nc1ccccc1C(=O)N1CCOCC1)c1ccc(F)cc1 | 86* | / | 2 | -1 | / | /
O=C(/C=C/c1ccc(S(=O)(=O)N2CCOCC2)cc1)N1CCN(c2ccc(F)cc2)CC1 | / | -2 | 3 | / | ? | -7
C[C@@H]1CN([C@H](C)CO)S(=O)(=O)c2ccc(-c3ccccc3)cc2O[C@H]1CN(C)Cc1ccccn1 | -174 | -2 | / | 1 | -1 | 16*
CC(=O)N1CC[C@@H]2[C@@H](CO)Nc3ccc(-c4cccc(F)c4)cc3[C@@H]21 | -28 | -2 | / | 4 | 29* | 2
CO[C@H]1O[C@H](CO)[C@@H](OC(=O)Nc2cccc(F)c2)[C@H](OC(=O)Nc2ccccc2)[C@@H]1OC(=O)Nc1ccccc1 | / | -6 | / | -3 | -7 | -2
CCNc1nc(NC(C)(C)C)nc(N(CC)n2cnnc2)n1 | -3 | / | -3 | 2 | / | /
COCC#Cc1ccc([C@H]2[C@H](CO)N3CCCCN(S(=O)(=O)c4ccc(OC)cc4)C[C@@H]23)cc1 | 11 | -3 | / | 0 | 62* | 0
C/C=C/c1ccc([C@H]2[C@@H](CO)N(C(=O)NCCC)[C@H]2CN(C)C(=O)CC)cc1 | / | -2 | / | / | -9 | -1
C[C@@H]1CCCCO[C@H](CN(C)Cc2ccc(C(=O)O)cc2)[C@@H](C)CN([C@@H](C)CO)C(=O)c2cc(NS(=O)(=O)c3cccs3)ccc2O1 | / | 0 | / | -2 | -2 | -1
CCOc1cc(/C=N\Nc2ccc([N+](=O)[O-])cc2)ccc1OCC(=O)Nc1ccc(C)c(C)c1 | 103* | / | -18 | 0 | / | /
SMILES | Statin myotox sup | ERp5 block | PDI turbidity | Cneo AK release | DENV2 CPE rescue | CFTR F508del cor
COc1ccc2c3c([nH]c2c1)[C@@H](CO)N(C(=O)c1ccncc1)CC31CN(C(=O)C2CCC2)C1 | / | 0 | / | / | 14 | -1
FC(F)(F)c1ccccc1CN1CCCc2nc(-c3ccccc3)ccc21 | / | -2 | / | / | -2 | 0
O/N=C/c1ccccc1Oc1ccccc1 | 86* | / | 1 | -3 | / | /
CC(=O)N(C)C[C@@H]1Oc2ncc(C#Cc3ccc(F)cc3)cc2C(=O)N([C@H](C)CO)C[C@H]1C | -2 | -1 | / | -10 | -6 | -2
C[C@@H]1CN([C@H](C)CO)C(=O)Cc2cc(N(C)C)ccc2O[C@@H]1CN(C)C(=O)Nc1ccc2c(c1)OCO2 | 24 | 3 | / | -4 | 12 | 1
COc1ccccc1C1C(C(=O)NCc2ccccc2)=C(C)Nc2ncnn21 (stereo not given) | / | / | 0 | / | / | /
CC1(C)CC[C@]2(C(=O)O)CC[C@]3(C)C(=CCC4[C@]56CC[C@@](O)(OC5)C(C)(C)C6CC[C@]43C)C2C1 (stereo not given in full) | -8 | 7 | / | -1 | -3 | 5
CCCN(C)C[C@H]1OCCCC[C@@H](C)Oc2ccc(NC(=O)CCC(F)(F)F)cc2C(=O)N([C@@H](C)CO)C[C@H]1C | -17 | 2 | / | -1 | -6 | 3
COc1ccc2nc(NN=Cc3cccc(C)n3)cc(C)c2c1 | / | 5 | / | / | 54* | -3
Cc1ccc(S(=O)(=O)Nc2ccc3c(c2)CC(=O)N([C@H](C)CO)C[C@H](C)[C@@H](CN(C)Cc2ccc4c(c2)OCO4)O3)cc1 | 76* | 2 | / | 2 | 7 | -1

High-throughput results deposited in PubChem by Broad Institute.
